Lung fibro prol: antiproliferative effect on LL 47 fibroblasts – human, LL 47 cells, CellTiter-Glo luminescence, primary screen | LL 47 human lung fibroblast viability, ATP luminescence; stronger effect = lower value | viability, % at 10 µM | hit rate 1.1% among 85,000 | AID 719, 2007;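 active means viability at or below 50% in the single dose screen; inactive means viability above 50%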;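 further: compound exposure lasted 72 h before the ATP readout; 100% = median luminescence of untreated cell-only wells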
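Benchmarks: Cell-only wells, no compound | Test system: LL 47 human lung fibroblasts, passage 12 or lower | Input: 1,150 cells/well | Measured by: CellTiter-Glo luminescence measuring cellular ATP | Medium: IMEM, 15% FBS supplement | Schedule: Overnight attachment after seeding, then 72 h compound exposure at 37 °C | Doses: Compound addition at 0.1% DMSO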
HCT116 bCat-KO: primary screen for growth suppressors in beta-catenin knockout HCT116 cells (colon tumor, human); hit rate 1.5% among 140,000; HCT116 beta-catenin knockout viability, CellTiter-Glo, 60 h; stronger effect = lower value; viability, % at 10 µM; AID 818, 2007;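 active means viability at or under a set limit, the compound median less 4 SD, cut at about 6% in these data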;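 further: 0% = Hyamine 1622 control at 20 µM and 100% = untreated cell control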
HUVEC inhibit: inhibitors of HUVEC proliferation, primary screen, cell-based, 384-well; CellTiter-Glo luminescence, 72 h; stronger effect = lower value; viability, % at 10 µM (by protocol); hit rate 1.1% among 86,000; AID 648, 2007;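 active means viability at or below 30%; inactive means viability above 30%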;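 further: 100% = median luminescence of DMSO-only cell control wells on each plate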
H69AR growth 86K: proliferation blockers of H69AR lung cancer cells, primary screen, cell-based, human, 86K library; hit rate 6% among 85,000; viability, % at 10 µM; AID 598, 2007; H69AR lung tumor viability, ATP luminescence, 72 h; stronger effect = lower value;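 active means viability at or below 40%; inactive means viability above 40%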;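 further: multidrug resistant small cell line overexpressing MRP-1 efflux transporter; 100% = mean luminescence of untreated control wells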
PTK2B oligo ant: antagonists of Pyk2 self-association, primary screen, Q293 cells, FERM NanoBiT luminescence, HTS; stronger effect = lower value; hit rate 0.83% among 99,000; z-score (the deposit names both 25 µM and 10 µM); AID 1347419, 2020; Protein-tyrosine kinase 2-beta (Homo sapiens), Q14289;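 active means Z-score of -3 or lower, scaled per plate to the spread of control and sample wells; inactive means z-score above -3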;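 further: negative z-score means lost luminescence so less FERM oligomerization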
HCT116 PTEN-null: growth suppression of PTEN-null HCT116, primary screen, cell-based, CellTiter-Glo. viability, % at 10 µM. hit rate 1.2% among 140,000. HCT116 PTEN-null viability, 60 h; stronger effect = lower value;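 active means viability at or below a set limit, 4 SD under the median of all tested compounds, cut at about 3.7% in these data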;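 further: PTEN knockout HCT116 line with beta catenin targeted HCT116 as companion control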
Starred values were filed as active, the others as inactive; . = no result given. The full list was thinned out, with hits kept by preference.

SMILES | Lung fibro prol | HCT116 bCat-KO | HUVEC inhibit | H69AR growth 86K | PTK2B oligo ant | HCT116 PTEN-null
FC(F)(F)c1nnc2ccc(N3CCOCC3)nn12 | 92.7 | 99.3 | 108.4 | 102.4 | 0.89 | 103.1
COc1cc(NC(=O)c2ccco2)c(OC)cc1NC(=O)Nc1ccc(Cl)cc1 | 109.3 | 24.1 | 78.0 | 11.2* | -1.02 | 25.7
COc1cc(NC(=O)COC(=O)c2nc3nc(C)cc(C)n3n2)cc(OC)c1 | 106.2 | 99.3 | 97.2 | 85.3 | 0.36 | 122.6
CC1CCCCN1c1nnc(NC(=O)c2cc(-c3ccc(Br)cc3)on2)s1 (configuration not stated) | 101.9 | 92.4 | 97.3 | 90.3 | . | 93.7
COc1ccc(-c2oc3ncnc(NCCCN4CCOCC4)c3c2-c2ccc(OC)cc2)cc1 | 59.7 | 49.2 | 43.7 | 5.7* | -1.83 | 57.6
O=C(Nc1ccc(-c2nc3ccccc3o2)cc1)c1ccc(N2C(=O)C3C4C=CC(C4)C3C2=O)cc1 (configuration not stated) | 74.0 | 78.9 | 31.8 | 15.5* | -0.31 | 79.7
Cc1ccc2cc(CN(Cc3ccccc3)Cc3nnnn3C3CCCC3)c(=O)[nH]c2c1 | 107.8 | 14.7 | 74.2 | 5.0* | -1.65 | 15.2
Cc1ccc(C(=O)N2CCN(c3ncnc4c3cnn4-c3ccccc3)CC2)cc1 | 99.2 | . | 84.4 | 21.3* | -0.01 | .
Cc1nn(C(=O)N2CCOCC2)c(C)c1C | 92.9 | 0.9* | 90.2 | 99.1 | 0.99 | 0.9*
Cc1cc(C(=O)NCCN2C(=O)S/C(=C\c3cccs3)C2=O)ccc1[N+](=O)[O-] | . | 96.0 | . | . | . | 89.1
COc1ccc(/C=N\NC(=O)C2=NNC(=O)C2C)cc1 (configuration not stated) | . | 93.8 | . | . | 3.63 | 89.6
CC(CS(=O)(=O)c1ccc2ccccc2c1)N1CCN(C2CCCCC2)CC1 (configuration not stated) | 95.0 | . | 86.9 | 82.5 | . | .
Cc1sc(NC(=O)c2sc3nc4c(C)cccc4cc3c2N)c(C#N)c1C | . | 3.6* | . | . | -0.46 | 9.1
Cc1cc(Cl)ccc1OCC(=O)NCCCCc1ccccc1 | . | 90.2 | . | . | . | 97.1
O=C(Oc1ccc2cc(Br)ccc2c1)c1cccnc1 | . | 105.7 | . | . | 1.59 | 106.8
COc1cc2c(cc1OC)C(c1ccc(-c3ccc(Cl)c(Cl)c3)o1)=NCC2 | 71.1 | 4.1* | 64.8 | 19.2* | -2.15 | 2.8*
O=C(Cc1ccccc1)Nc1ccccc1C(=O)O | 101.2 | 95.1 | 91.7 | 101.4 | -1.33 | 84.2
CCCc1[nH]n(-c2nc3ccccc3s2)c(=O)c1C=NCCN1CCOCC1 | 97.1 | 89.7 | 91.7 | 102.9 | 0.47 | 88.6
Cc1cc(OCc2nc(-c3ccc(NC(=O)c4cccnc4)cc3)no2)ccc1Cl | . | 52.4 | . | . | 0.52 | 70.1
Cc1ccc(-n2c(-c3ccc(Br)cc3)c[n+]3c2CCc2ccc4cccnc4c2-3)cc1 | 21.1* | 1.5* | 13.9* | 2.8* | -2.79 | 0.8*
CCOC(=O)Cc1nnc2c(Nc3ccc(Cl)cc3)nc3nonc3n12 | 70.6 | 32.7 | 38.1 | 14.1* | -1.15 | 26.4
CCN(C(=O)c1c(C)cc(=O)oc1C)c1ccc2c(c1)OCO2 | 94.7 | 96.7 | 90.2 | 102.9 | -0.04 | 100.1
COc1ccc(N2CCN(C(c3ccccc3)c3nnnn3Cc3ccc(F)cc3)CC2)cc1 (configuration not stated) | 100.1 | 89.7 | 108.8 | 93.9 | -2.39 | 70.1
O=c1cc(CN2CCN(c3cccc(Cl)c3)CC2)c2cc(O)c(-c3ccccc3)cc2o1 | . | 96.1 | . | . | 1.25 | 101.3
O=C(CC1SCCNC1=O)Nc1cc(Cl)cc(Cl)c1 (configuration not stated) | 47.4* | 95.5 | 88.4 | 87.6 | 0.99 | 96.7
SMILES | Lung fibro prol | HCT116 bCat-KO | HUVEC inhibit | H69AR growth 86K | PTK2B oligo ant | HCT116 PTEN-null
COc1ccc(OC)c(C2Nc3nc4ccccc4n3C(C)=C2C(=O)Nc2ccc(C)cc2C)c1 (configuration not stated) | 75.1 | 28.0 | 94.0 | 90.9 | -0.38 | 20.5
Cc1ccc(Sc2ccc([N+](=O)[O-])cc2[N+](=O)[O-])nc1 | . | 56.2 | . | . | . | 63.7
COc1cc2cc(C(c3nnnn3C(C)(C)C)N3CCc4ccccc43)c(=O)[nH]c2cc1OC (configuration not stated) | 98.3 | 75.2 | 99.5 | 77.8 | 0.27 | 61.2
COc1ccc(-c2ccc(-c3noc(-c4ccccc4OC)n3)c(OC)n2)cc1 | 99.8 | 87.6 | 71.8 | 33.9* | -0.22 | 100.1
COCCNC(=O)[C@@]1(Cc2ccccc2)C=C[C@@H](C)N1C(C)=O | . | 84.7 | . | . | . | 95.9
O=C(Nc1cccc2ccccc12)N1CCN(c2ccccc2)CC1 | 90.0 | 103.3 | 92.9 | 93.2 | -3.82* | 109.3
Clc1ncnc2scc(C3COc4ccccc4O3)c12 (configuration not stated) | 79.8 | 100.2 | 62.1 | 7.0* | 0.19 | 88.9
CC1=C(C#N)c2nc(N)c(C#N)c(C)c2/C1=C\c1ccc(C)cc1 | 3.3* | 3.2* | 4.3* | 91.2 | . | 1.9*
CCC(=O)NC(c1cccs1)c1cc([N+](=O)[O-])c2cccnc2c1O (configuration not stated) | . | 3.0* | . | . | . | 5.5
Cc1ccc(NC(=O)CSc2ccccc2NC(=O)c2ccccc2Cl)cc1Cl | . | 48.9 | . | . | . | 26.7
Cc1nc(N2CCN(Cc3nc4ccccc4[nH]3)CC2)c2oc3ccccc3c2n1 | 87.9 | 47.3 | 72.0 | 36.3* | 0.03 | 42.6
COc1ccccc1NC(=O)CN1CCCCC1 | 105.3 | 95.6 | 91.6 | 83.2 | 0.25 | 99.2
Cn1c(NCC(O)c2ccccc2)nc2c1c(=O)n(Cc1ccc(Cl)c(Cl)c1)c(=O)n2C (configuration not stated) | 89.8 | . | 48.0 | 12.7* | -0.47 | .
Cc1c(CCO)c(=O)n(-c2ccccc2)n1S(=O)(=O)c1ccc(Cl)cc1 | 99.3 | 93.1 | 92.1 | 86.0 | -0.03 | 89.5
COc1ccc(CCC(=O)Nc2nc3ccccc3[nH]2)cc1OC | 100.2 | 103.1 | 92.6 | 89.5 | 0.17 | 94.5
COc1ccc(NC(=O)Nc2nnc(N3CCC(C)CC3)s2)cc1OC | 94.1 | 98.1 | 82.6 | 37.5* | . | 89.8
Cc1cccc(-n2c(O)c(C=Nc3ccc4c(c3)OCO4)c3ccccc3c2=O)n1 | 91.0 | 88.2 | 89.7 | 76.8 | -1.42 | 90.9
CCOC(=O)N1CCN(c2c(NCc3ccc(Cl)cc3)c(=O)c2=O)CC1 | 52.3 | 13.7 | 51.9 | 41.1 | . | 15.9
O=C(CSc1nnnn1-c1ccccc1)Nc1nsc(-c2ccc(Cl)cc2)n1 | 106.6 | 93.7 | 75.0 | 86.3 | -0.64 | 91.6
CNC(=O)N(C1=NCC(C)(C)S1)c1ccc(F)c(Cl)c1 | 81.4 | 40.1 | 52.3 | 15.2* | . | 35.9
O=C(COc1ccccc1)Nc1nnc(-c2ccc3c(c2)CCCC3)o1 | 98.5 | 102.5 | 91.3 | 76.0 | . | 107.6
O=C1OC(Nc2ccc3c(c2)OCO3)c2ccccc21 (configuration not stated) | 48.9* | 16.4 | 55.7 | 16.1* | 1.26 | 14.4
